Laboratory results: ChEMBL document CHEMBL4052637, “Discovery and Characterization of R/S-N-3-Cyanophenyl-N'-(6-tert-butoxycarbonylamino-3,4-dihydro-2,2-dimethyl-2H-1-benzopyran-4-yl)urea, a New Histone Deacetylase Class III Inhibitor Exerting Antiproliferative Activity against Cancer Cell Lines” (J Med Chem, 2017)
The source made the active and inactive calls. No cut-off for these calls is given here.

Experiments:
[1] = tested on: Hs 683; assay: Cell cycle arrest in human Hs683 cells assessed as accumulation at G1 phase at 2 uM after 24 to 48 hrs by propidium iodide staining-based flow cytometry; format: functional
How it was run: (§1)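 Cells were exposed to compound at the IC50 for each line from the 72 h MTT assay, or to a reference HDAC inhibitor at 2 μM. Cell cycle distribution was analyzed after 24 and 48 h. Results are mean ± SD of three independent experiments, with p values against control cells.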

[2] = tested on: U-373MG ATCC; assay: Cell cycle arrest in human U373 cells assessed as accumulation at sub-G1 phase at 2 uM after 24 to 48 hrs by propidium iodide staining-based flow cytometry; format: functional; how it was run: as §1
[3] = tested on: Hs 683; assay: Cell cycle arrest in human Hs683 cells assessed as accumulation at sub-G1 phase at 2 uM after 24 to 48 hrs by propidium iodide staining-based flow cytometry; format: functional; how it was run: as §1
[4] = target: T1, NAD-dependent protein deacetylase sirtuin-2 (Homo sapiens) (UniProt Q8IXJ6); assay: Inhibition of SIRT2 in human U373 cells assessed as increase of alpha-tubulin acetylation at 2 uM after 8 hrs by Western blotting method relative to control; format: cell-based
T1 sequence (whole entry): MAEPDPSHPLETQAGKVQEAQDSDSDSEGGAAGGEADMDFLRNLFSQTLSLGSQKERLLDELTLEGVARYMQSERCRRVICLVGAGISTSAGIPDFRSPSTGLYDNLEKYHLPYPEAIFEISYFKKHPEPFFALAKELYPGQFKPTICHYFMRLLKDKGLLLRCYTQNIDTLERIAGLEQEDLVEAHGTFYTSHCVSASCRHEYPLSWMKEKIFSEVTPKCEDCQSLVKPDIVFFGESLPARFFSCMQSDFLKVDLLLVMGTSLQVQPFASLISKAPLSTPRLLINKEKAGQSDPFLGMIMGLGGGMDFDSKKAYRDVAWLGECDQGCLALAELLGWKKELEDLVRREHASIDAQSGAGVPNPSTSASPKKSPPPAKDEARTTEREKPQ

[5] = target: T1, NAD-dependent protein deacetylase sirtuin-2 (Homo sapiens); assay: Inhibition of SIRT2 in human Hs683 cells assessed as increase of alpha-tubulin acetylation at 2 uM after 8 hrs by Western blotting method relative to control; format: cell-based
[6] = target: T2, NAD-dependent protein deacetylase sirtuin-1 (Homo sapiens) (UniProt Q96EB6); assay: Inhibition of SIRT1 in human U373 cells assessed as increase of histone H4 acetylation at 2 uM after 8 hrs by Western blotting method relative to control; format: cell-based
T2 sequence (whole entry): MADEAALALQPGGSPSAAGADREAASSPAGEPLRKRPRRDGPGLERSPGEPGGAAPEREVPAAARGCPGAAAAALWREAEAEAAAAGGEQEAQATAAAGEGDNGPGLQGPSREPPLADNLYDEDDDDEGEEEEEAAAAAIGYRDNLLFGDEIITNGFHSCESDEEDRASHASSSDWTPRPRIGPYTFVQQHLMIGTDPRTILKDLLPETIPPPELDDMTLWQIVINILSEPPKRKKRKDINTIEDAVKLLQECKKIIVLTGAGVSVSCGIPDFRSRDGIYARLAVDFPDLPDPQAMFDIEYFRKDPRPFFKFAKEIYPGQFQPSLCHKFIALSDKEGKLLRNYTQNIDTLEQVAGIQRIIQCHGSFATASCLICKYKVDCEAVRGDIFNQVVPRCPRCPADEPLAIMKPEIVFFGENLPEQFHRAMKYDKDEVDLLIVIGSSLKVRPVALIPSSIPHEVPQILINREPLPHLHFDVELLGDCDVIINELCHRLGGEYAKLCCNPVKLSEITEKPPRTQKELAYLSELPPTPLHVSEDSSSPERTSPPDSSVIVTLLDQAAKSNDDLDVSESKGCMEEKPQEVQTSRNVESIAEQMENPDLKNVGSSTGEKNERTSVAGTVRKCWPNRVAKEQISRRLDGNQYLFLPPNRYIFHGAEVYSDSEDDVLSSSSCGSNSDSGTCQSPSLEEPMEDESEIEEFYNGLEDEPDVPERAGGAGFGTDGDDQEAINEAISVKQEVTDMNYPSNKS

[7] = target: T2, NAD-dependent protein deacetylase sirtuin-1 (Homo sapiens); assay: Inhibition of SIRT1 in human Hs683 cells assessed as increase of histone H4 acetylation at 2 uM after 8 hrs by Western blotting method relative to control; format: cell-based

## O=C(CCCCCCC(=O)Nc1ccccc1)NO
[1]
  Activity: Active
[2]
  Activity: Active
[3]
  Activity: Active
[4]
  fold change (FC): 18.6
[5]
  fold change (FC): 18.7
[6]
  fold change (FC): 7.9
[7]
  fold change (FC): 12.6
